Measurements taken from paper PMC3949619 (Bioorganic & medicinal chemistry, 2013).

What was measured:
[1] = system: KBH5.0 (overexpresses BCRP); assay: MTT-microtiter plate tetrazolinium cytotoxicity assay; assay type: cell-based, human; conditions: inferred from cytotoxicity in KBH5.0 versus parent KB3-1
[2] = system: KBV-1 (overexpresses the efflux transporter MDR1); assay: as above; assay type: cell-based, human; conditions: inferred from cytotoxicity in KBV-1 versus parent KB3-1
[3] = system: d(TTAGGG)4 quadruplex DNA; assay: UV melting of quadruplex DNA; assay type: binding, human; conditions: range over 50 and 150 mM K+ and over the compounds named together
Summary of the method: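 d(TTAGGG)4 at 5 μM strand, annealed at 90 °C for 5 min and slowly cooled over 4 h; test compound 20 μM. Buffer: 10 mM potassium phosphate, pH 7.5, plus KCl at 32 mM (50 mM K+) or 132 mM (150 mM K+). Absorbance read at 295 nm in 0.5 °C steps with 1 min equilibration. Ttran taken from the first-derivative minimum. ΔTtran is the shift against DNA alone, ±1.0 °C.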

[4] = qualitative statement of the introduction; no reference given; cited from earlier work
[5] = in vivo; cited from earlier work
KB3-1 = conditions: read-out: IC50 against KB3-1 cells; range for compounds 1 and 2 together; cited from earlier work
[6] = system: human breast cancer xenograft (MDA-MB-435); conditions: MDA-MB-435 human breast cancer xenograft, athymic nude mice; cited from earlier work

## CN(C)CC[C@@H]1NC(=O)c2coc(n2)-c2coc(n2)-c2cccc(c2)-c2cccc(c2)-c2nc(co2)-c2nc(co2)CNC1=O [Compound 21]
[1]
  substrate for BCRP efflux transporter: substrates
[2]
  substrate for MDR1 efflux transporter: substrates
[3]
  ΔTtran of quadruplex DNA (range given): 8.4–14.6 °C

## CC(C)[C@@H]1NC(=O)c2coc(n2)-c2coc(n2)-c2coc(n2)[C@H](C(C)C)NC(=O)c2coc(n2)-c2coc(n2)-c2coc1n2 [HXDV]
[4]
  aqueous solubility: poor aqueous solubility

## CC(C)[C@@H]1NC(=O)c2coc(n2)-c2coc(n2)-c2cccc(c2)-c2cccc(c2)-c2nc(co2)-c2nc(co2)CNC1=O [Compound 17]
[3]
  ΔTtran of quadruplex DNA (range given): 4.1–6.4 °C

## CC(C)(C)OC(=O)NCC[C@@H]1NC(=O)c2coc(n2)-c2coc(n2)-c2cccc(c2)-c2cccc(c2)-c2nc(co2)-c2nc(co2)CNC1=O [Compound 19]
[3]
  ΔTtran of quadruplex DNA (range given): 1.1–2.8 °C

## CC(C)[C@@H]1NC(=O)c2coc(n2)-c2coc(n2)-c2coc(n2)[C@H](CCN(C)C)NC(=O)c2coc(n2)-c2coc(n2)-c2coc1n2 [YAK-1-161]
[5]
  well tolerated dose levels: ≤ 45 mg/kg

## O=C1N[C@@H](Cc2ccccc2)C(=O)NCc2coc(n2)-c2coc(n2)-c2cccc(c2)-c2cccc(c2)-c2nc(co2)-c2nc1co2 [Compound 18]
[3]
  ΔTtran of quadruplex DNA (range given): 1.1–2.8 °C

## CN(C)CCc1cc2cc(c1)CNC(=O)c1coc(n1)-c1coc(n1)-c1cccc(n1)-c1nc(co1)-c1nc(co1)C(=O)NC2 [Compound 2]
KB3-1
  IC50: 30 to 40 nM
[6]
  %T/C value: 27.7%

## CC(C)[C@@H]1NC(=O)c2coc(n2)-c2coc(n2)-c2coc(n2)C/C=C/c2coc(n2)-c2coc(n2)-c2coc1n2 [METV]
[4]
  aqueous solubility: poor aqueous solubility

## O=C1CNC(=O)c2coc(n2)-c2coc(n2)-c2cccc(c2)-c2cccc(c2)-c2nc(co2)-c2nc(co2)CN1 [Compound 16]
[1]
  substrate for BCRP efflux transporter: substrates
[2]
  substrate for MDR1 efflux transporter: substrates
[3]
  ΔTtran of quadruplex DNA (range given): 4.1–6.4 °C

## NCC[C@@H]1NC(=O)c2coc(n2)-c2coc(n2)-c2cccc(c2)-c2cccc(c2)-c2nc(co2)-c2nc(co2)CNC1=O [Compound 20]
[1]
  substrate for BCRP efflux transporter: substrates
[2]
  substrate for MDR1 efflux transporter: substrates
[3]
  ΔTtran of quadruplex DNA (range given): 8.4–14.6 °C
